Laboratory results as given in ChEMBL document CHEMBL3784950, “Higginsianins A and B, Two Diterpenoid α-Pyrones Produced by Colletotrichum higginsianum, with in Vitro Cytostatic Activity” (J Nat Prod, 2016).
The source made the active and inactive calls. The calls are words filed in the database; no cut-off is given here.

Legend:
[1] = (§1) Antiproliferative activity against human Hs683 cells assessed as cell viability after 72 hrs by MTT assay; assay type: functional, cell-based; settings: Hs 683, 72 h
Procedure, shortened: (§2)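 Cells cultured 72 h with compound; MTT conversion to formazan read by spectrophotometry as a measure of metabolically active cells. IC50 is the concentration that reduces growth by 50% relative to control optical density. Six replicates per condition; one or two independent sextuplicate experiments.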

[2] = (§3) Antiproliferative activity against human U373 cells assessed as cell viability after 72 hrs by MTT assay; assay type: functional, cell-based, U-373MG ATCC; settings: U373 MG; procedure, shortened: as §2
A549 = experiment: Antiproliferative activity against human A549 cells assessed as cell viability after 72 hrs by MTT assay; assay type: functional, cell-based; settings: for IC50: A549, 72 h; procedure, shortened: as §2
MCF7 = experiment: Antiproliferative activity against human MCF7 cells assessed as cell viability after 72 hrs by MTT assay; assay type: functional, cell-based; settings: for IC50: MCF7, 72 h; procedure, shortened: as §2
SK-MEL-28 = experiment: Antiproliferative activity against human SK-MEL-28 cells assessed as cell viability after 72 hrs by MTT assay; assay type: functional, cell-based; settings: for IC50: SK-MEL-28, 72 h; procedure, shortened: as §2
[3] = (§4) Antiproliferative activity against mouse B16F10 cells assessed as cell viability after 72 hrs by MTT assay; assay type: functional, cell-based; settings: B16-F10, 72 h; procedure, shortened: as §2
Hs 683 [4] = experiment: as §1; assay type: functional, cell-based; procedure, shortened: as §2
U-373MG ATCC = experiment: as §3; assay type: functional, cell-based; procedure, shortened: as §2
B16-F10 = experiment: as §4; assay type: functional, cell-based; procedure, shortened: as §2
Hs 683 [5] = experiment: Cytostatic activity against human Hs683 cells assessed as morphological changes at 1 uM after 48 hrs by phase contrast microscopic analysis; assay type: functional, cell-based
Procedure, shortened: (§5)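 Phase-contrast microscopy of Hs683 glioma cells treated at 1 versus 50 μM, judging cytostatic versus cytotoxic morphology.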

Hs 683 [6] = experiment: Cytotoxicity against human Hs683 cells assessed as morphological changes at 50 uM after 48 hrs by phase contrast microscopic analysis; assay type: functional, cell-based; procedure, shortened: as §5
[7] = Antiproliferative activity against human Hs683 cells assessed as growth inhibition at 1 uM after 72 hrs by quantitative video microscopic analysis relative to control; assay type: functional; settings: Hs 683, 72 h, read-out: GI
Procedure, shortened: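 Hs683 cells filmed by computer-assisted phase-contrast microscopy at 1 μM and 40 μM versus control. Global growth is the cell count on the last image divided by that on the first, taken at 24, 48 and 72 h. The GGR index is treated global growth divided by control global growth. Run once in duplicate; mean ± SEM.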

[8] = Stability in human Hs683 cells assessed as photosensitivity at 1 to 40 uM by quantitative video microscopic analysis; assay type: ADME, cell-based; settings: hs 683, 40 µM
[9] = Stability in human Hs683 cells assessed as photoactivity at 1 to 40 uM by quantitative video microscopic analysis; assay type: ADME, cell-based; settings: hs 683, 40 µM

C=C1CC[C@H]2[C@](C)(CCC=C(C)C)[C@H](O)CC[C@]2(C)[C@@H]1Cc1c(O)c(C)c(C)oc1=O
IC50 [1]: 2 µM
IC50 [2]: 84 µM
IC50 (A549): 29 µM
IC50 (MCF7): 2 µM
IC50 (SK-MEL-28): 88 µM
IC50 [3]: 3 µM

C=C1CC[C@@H]2[C@](C)(CC[C@H](O)[C@@]2(C)CCC=C(C)C)[C@@H]1Cc1c(O)c(C)c(C)oc1=O
Activity (Hs 683 [4]): inactive
Activity (U-373MG ATCC): inactive
Activity (A549): inactive
Activity (MCF7): inactive
Activity (SK-MEL-28): inactive
Activity (B16-F10): inactive

C=C1CC[C@@H]2[C@](C)(CC[C@H]3O[C@H](C=C(C)C)C[C@@]23C)[C@@H]1Cc1c(OC(C)=O)c(C)c(C)oc1=O
IC50 [1]: 1 µM
IC50 (A549): 47 µM
IC50 (MCF7): 41 µM
IC50 (SK-MEL-28): 84 µM
IC50 [3]: 2 µM

C=C1CC[C@H]2[C@]3(C)C[C@@H](C=C(C)C)O[C@H]3CC[C@]2(C)[C@@H]1Cc1c(O)c(C)c(C)oc1=O
Activity (Hs 683 [4]): inactive
Activity (U-373MG ATCC): inactive
Activity (A549): inactive
Activity (MCF7): inactive
Activity (SK-MEL-28): inactive
Activity (B16-F10): inactive

C=C1CC[C@@H]2[C@](C)(CC[C@H]3O[C@H](C=C(C)C)C[C@@]23C)[C@@H]1Cc1c(O)c(C)c(C)oc1=O
IC50 [1]: 1 µM
IC50 [2]: 63 µM
IC50 (A549): 33 µM
IC50 (MCF7): 19 µM
IC50 (SK-MEL-28): 73 µM
IC50 [3]: 1 µM
Activity (Hs 683 [5]): Active
Activity (Hs 683 [6]): Active
inhibition of growth at 1 µM [7]: 50%
Stability [8]: Stable
Stability [9]: Stable

C=C1CC[C@@H]2[C@](C)(CC[C@H]3O[C@H](C=C(C)C)C[C@@]23C)[C@@H]1Cc1c(OC)c(C)c(C)oc1=O
IC50 [1]: 0.4 µM
IC50 (A549): 16 µM
IC50 (MCF7): 38 µM
IC50 (SK-MEL-28): 48 µM
IC50 [3]: 1 µM

C=C1CC[C@@H]2[C@](C)(CC[C@H]3CO[C@H](C=C(C)C)C[C@]32C)[C@@H]1Cc1c(O)c(C)c(C)oc1=O
IC50 [1]: 49 µM
IC50 (A549): 35 µM
IC50 (MCF7): 24 µM
IC50 (SK-MEL-28): 51 µM
IC50 [3]: 25 µM
